Tested on: HCT-15
Assay: Growth inhibition of human HCT15 cells at 10 uM after 48 hrs by coulter counter analysis
Format: functional
Conditions: HCT-15, 48 h, read-out: GI
Method in brief: (§1)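 Single-dose NCI 60-line panel screen of test compounds. Cells grown in RPMI 1640 with 10% FBS. Compounds dissolved in DMSO, then diluted in phosphate buffer saline (final DMSO below 1%). Wells run in duplicate at 6 × 10⁴ cells/ml. Controls held PBS and DMSO at matching dilutions. Incubation 48 h at 37 °C under humidified 5% CO2. Cells diluted tenfold in saline and counted by Coulter counter. Percent growth inhibition taken from mean-graph of treated-cell growth.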
`O=C(CCN1CCN(c2ccccc2)CC1)Nc1nc(-c2ccccc2)cs1` gave an inhibition of growth at 10 µM of 20.6%.

Tested on: BT-549
Assay: Growth inhibition of human BT549 cells at 10 uM after 48 hrs by coulter counter analysis
Format: functional
Conditions: BT-549, 48 h, read-out: GI
Method in brief: as §1
With `O=C(CCN1CCN(c2ccccc2)CC1)Nc1nc(-c2ccccc2)cs1` the inhibition of growth at 10 µM was 26.1%.

Tested on: RPMI-8226
Assay: Growth inhibition of human RPMI8226 cells at 10 uM after 48 hrs by coulter counter analysis
Format: functional
Conditions: RPMI-8226, 48 h, read-out: GI
Method in brief: as §1
Work on `O=C(CCN1CCN(c2ccccc2)CC1)Nc1nc(-c2ccccc2)cs1` yielded an inhibition of growth at 10 µM of 16.8%.

Tested on: SR
Assay: Growth inhibition of human SR cells at 10 uM after 48 hrs by coulter counter analysis
Format: functional
Conditions: read-out: GI
Method in brief: (§2)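 Single-dose screen in the NCI 60 cell line panel. Cells grown in RPMI 1640 with 10% FBS. Compounds dissolved in DMSO and diluted in phosphate buffered saline, final DMSO under 1%. Duplicate wells seeded from culture at 6 × 10⁴ cells/ml. Incubated 48 h at 37 °C, humidified, 5% CO2. Cells diluted tenfold in saline and Coulter-counted. Percent growth inhibition computed against PBS/DMSO controls.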
Compound `O=C(CCN1CCN(c2ccccc2)CC1)Nc1nc(-c2ccccc2)cs1` has an inhibition of growth at 10 µM of 19.9%.

Tested on: T47D
Assay: Growth inhibition of human T47D cells at 10 uM after 48 hrs by coulter counter analysis
Format: functional
Conditions: read-out: GI
Method in brief: as §2
`O=C(CCN1CCN(c2ccccc2)CC1)Nc1nc(-c2ccccc2)cs1` gave an inhibition of growth at 10 µM of 20.4%.

Tested on: MDA-MB-231
Assay: Growth inhibition of human MDA-MB-231 cells at 10 uM after 48 hrs by coulter counter analysis
Format: functional
Conditions: MDA-MB-231, 48 h, read-out: GI
Method in brief: as §1
`O=C(CCN1CCN(c2ccccc2)CC1)Nc1nc(-c2ccccc2)cs1` gave an inhibition of growth at 10 µM of less than 10%.

Tested on: UACC-62
Assay: Growth inhibition of human UACC62 cells at 10 uM after 48 hrs by coulter counter analysis
Format: functional
Conditions: UACC-62, 48 h, read-out: GI
Method in brief: as §2
`O=C(CCN1CCN(c2ccccc2)CC1)Nc1nc(-c2ccccc2)cs1` gave an inhibition of growth at 10 µM of 33.2%.

Tested on: SF-539
Assay: Growth inhibition of human SF539 cells at 10 uM after 48 hrs by coulter counter analysis
Format: functional
Conditions: SF-539, 48 h, read-out: GI
Method in brief: as §1
With `O=C(CCN1CCN(c2ccccc2)CC1)Nc1nc(-c2ccccc2)cs1` the inhibition of growth at 10 µM was 15.4%.

Tested on: OVCAR-5
Assay: Growth inhibition of human OVCAR5 cells at 10 uM after 48 hrs by coulter counter analysis
Format: functional
Conditions: OVCAR-5, 48 h, read-out: GI
Method in brief: as §1
With `O=C(CCN1CCN(c2ccccc2)CC1)Nc1nc(-c2ccccc2)cs1` the inhibition of growth at 10 µM was 18.8%.

Tested on: SK-MEL-2
Assay: Growth inhibition of human SK-MEL-2 cells at 10 uM after 48 hrs by coulter counter analysis
Format: functional
Conditions: SK-MEL-2, 48 h, read-out: GI
Method in brief: as §1
With `O=C(CCN1CCN(c2ccccc2)CC1)Nc1nc(-c2ccccc2)cs1` the inhibition of growth at 10 µM was less than 10%.

Tested on: SF-295
Assay: Growth inhibition of human SF295 cells at 10 uM after 48 hrs by coulter counter analysis
Format: functional
Conditions: SF-295, 48 h, read-out: GI
Method in brief: as §1
Work on `O=C(CCN1CCN(c2ccccc2)CC1)Nc1nc(-c2ccccc2)cs1` yielded an inhibition of growth at 10 µM of 13.6%.

Tested on: NCI-H322M
Assay: Growth inhibition of human NCI-H322M cells at 10 uM after 48 hrs by coulter counter analysis
Format: functional
Conditions: read-out: GI
Method in brief: as §1
In the case of `O=C(CCN1CCN(c2ccccc2)CC1)Nc1nc(-c2ccccc2)cs1`, the inhibition of growth at 10 µM is reported as 13%.

Tested on: not listed separately
Assay: Growth inhibition of human NCI-ADR-RES cells at 10 uM after 48 hrs by coulter counter analysis
Format: functional
Conditions: read-out: GI
Method in brief: as §1
For `O=C(CCN1CCN(c2ccccc2)CC1)Nc1nc(-c2ccccc2)cs1`, the inhibition of growth at 10 µM was 34.6%.

Tested on: HCC 2998
Assay: Growth inhibition of human HCC2998 cells at 10 uM after 48 hrs by coulter counter analysis
Format: functional
Conditions: HCC 2998, 48 h, read-out: GI
Method in brief: as §1
Compound `O=C(CCN1CCN(c2ccccc2)CC1)Nc1nc(-c2ccccc2)cs1` has an inhibition of growth at 10 µM of less than 10%.

Tested on: ACHN
Assay: Growth inhibition of human ACHN cells at 10 uM after 48 hrs by coulter counter analysis
Format: functional
Conditions: read-out: GI
Method in brief: as §1
Work on `O=C(CCN1CCN(c2ccccc2)CC1)Nc1nc(-c2ccccc2)cs1` yielded an inhibition of growth at 10 µM of 16.4%.

Tested on: KM12
Assay: Growth inhibition of human KM12 cells at 10 uM after 48 hrs by coulter counter analysis
Format: functional
Conditions: KM12, 48 h, read-out: GI
Method in brief: as §1
With `O=C(CCN1CCN(c2ccccc2)CC1)Nc1nc(-c2ccccc2)cs1` the inhibition of growth at 10 µM was 10.7%.

Tested on: MDA-MB-435
Assay: Growth inhibition of human MDA-MB-435 cells at 10 uM after 48 hrs by coulter counter analysis
Format: functional
Conditions: MDA-MB-435, 48 h, read-out: GI
Method in brief: as §1
For `O=C(CCN1CCN(c2ccccc2)CC1)Nc1nc(-c2ccccc2)cs1`, the inhibition of growth at 10 µM was 13.4%.

Tested on: OVCAR-4
Assay: Growth inhibition of human OVCAR4 cells at 10 uM after 48 hrs by coulter counter analysis
Format: functional
Conditions: OVCAR-4, 48 h, read-out: GI
Method in brief: as §1
With `O=C(CCN1CCN(c2ccccc2)CC1)Nc1nc(-c2ccccc2)cs1` the inhibition of growth at 10 µM was 36.2%.

Tested on: OVCAR-3
Assay: Growth inhibition of human OVCAR3 cells at 10 uM after 48 hrs by coulter counter analysis
Format: functional
Conditions: OVCAR-3, 48 h, read-out: GI
Method in brief: as §1
`O=C(CCN1CCN(c2ccccc2)CC1)Nc1nc(-c2ccccc2)cs1` gave an inhibition of growth at 10 µM of 26.1%.

Tested on: SW-620
Assay: Growth inhibition of human SW620 cells at 10 uM after 48 hrs by coulter counter analysis
Format: functional
Conditions: SW-620, 48 h, read-out: GI
Method in brief: as §2
Work on `O=C(CCN1CCN(c2ccccc2)CC1)Nc1nc(-c2ccccc2)cs1` yielded an inhibition of growth at 10 µM of 10.9%.

Tested on: NCI-H226
Assay: Growth inhibition of human NCI-H226 cells at 10 uM after 48 hrs by coulter counter analysis
Format: functional
Conditions: NCI-H226, 48 h, read-out: GI
Method in brief: as §1
Work on `O=C(CCN1CCN(c2ccccc2)CC1)Nc1nc(-c2ccccc2)cs1` yielded an inhibition of growth at 10 µM of 26.6%.

Tested on: IGROV-1
Assay: Growth inhibition of human IGROV1 cells at 10 uM after 48 hrs by coulter counter analysis
Format: functional
Conditions: IGROV-1, 48 h, read-out: GI
Method in brief: as §1
Work on `O=C(CCN1CCN(c2ccccc2)CC1)Nc1nc(-c2ccccc2)cs1` yielded an inhibition of growth at 10 µM of 33.5%.

Tested on: HOP-92
Assay: Growth inhibition of human HOP92 cells at 10 uM after 48 hrs by coulter counter analysis
Format: functional
Conditions: HOP-92, 48 h, read-out: GI
Method in brief: as §1
For `O=C(CCN1CCN(c2ccccc2)CC1)Nc1nc(-c2ccccc2)cs1`, the inhibition of growth at 10 µM was 59.6%.

Tested on: NCI-H522
Assay: Growth inhibition of human NCI-H522 cells at 10 uM after 48 hrs by coulter counter analysis
Format: functional
Conditions: NCI-H522, 48 h, read-out: GI
Method in brief: as §1
In the case of `O=C(CCN1CCN(c2ccccc2)CC1)Nc1nc(-c2ccccc2)cs1`, the inhibition of growth at 10 µM is reported as 21.3%.

Tested on: SN12C
Assay: Growth inhibition of human SN12C cells at 10 uM after 48 hrs by coulter counter analysis
Format: functional
Conditions: read-out: GI
Method in brief: as §1
In the case of `O=C(CCN1CCN(c2ccccc2)CC1)Nc1nc(-c2ccccc2)cs1`, the inhibition of growth at 10 µM is reported as 33.5%.

Tested on: SF-268
Assay: Growth inhibition of human SF268 cells at 10 uM after 48 hrs by coulter counter analysis
Format: functional
Conditions: SF-268, 48 h, read-out: GI
Method in brief: as §1
`O=C(CCN1CCN(c2ccccc2)CC1)Nc1nc(-c2ccccc2)cs1` gave an inhibition of growth at 10 µM of 22.3%.

Tested on: OVCAR-8
Assay: Growth inhibition of human OVCAR8 cells at 10 uM after 48 hrs by coulter counter analysis
Format: functional
Conditions: OVCAR-8, 48 h, read-out: GI
Method in brief: as §1
Compound `O=C(CCN1CCN(c2ccccc2)CC1)Nc1nc(-c2ccccc2)cs1` has an inhibition of growth at 10 µM of 23.6%.

Tested on: LOX IMVI
Assay: Growth inhibition of human LOXIMVI cells at 10 uM after 48 hrs by coulter counter analysis
Format: functional
Conditions: read-out: GI
Method in brief: as §1
With `O=C(CCN1CCN(c2ccccc2)CC1)Nc1nc(-c2ccccc2)cs1` the inhibition of growth at 10 µM was 25.7%.

Tested on: Malme-3M
Assay: Growth inhibition of human MALME-3M cells at 10 uM after 48 hrs by coulter counter analysis
Format: functional
Conditions: read-out: GI
Method in brief: as §1
`O=C(CCN1CCN(c2ccccc2)CC1)Nc1nc(-c2ccccc2)cs1` showed an inhibition of growth at 10 µM of less than 10%.

Tested on: MCF7
Assay: Growth inhibition of human MCF7 cells at 10 uM after 48 hrs by coulter counter analysis
Format: functional
Conditions: MCF7, 48 h, read-out: GI
Method in brief: as §1
Work on `O=C(CCN1CCN(c2ccccc2)CC1)Nc1nc(-c2ccccc2)cs1` yielded an inhibition of growth at 10 µM of 12.7%.

Tested on: M14
Assay: Growth inhibition of human M14 cells at 10 uM after 48 hrs by coulter counter analysis
Format: functional
Conditions: M14, 48 h, read-out: GI
Method in brief: as §1
Work on `O=C(CCN1CCN(c2ccccc2)CC1)Nc1nc(-c2ccccc2)cs1` yielded an inhibition of growth at 10 µM of less than 10%.

Tested on: UO-31
Assay: Growth inhibition of human UO31 cells at 10 uM after 48 hrs by coulter counter analysis
Format: functional
Conditions: UO-31, 48 h, read-out: GI
Method in brief: as §2
`O=C(CCN1CCN(c2ccccc2)CC1)Nc1nc(-c2ccccc2)cs1` showed an inhibition of growth at 10 µM of 68.9%.

Tested on: SK-MEL-5
Assay: Growth inhibition of human SK-MEL-5 cells at 10 uM after 48 hrs by coulter counter analysis
Format: functional
Conditions: SK-MEL-5, 48 h, read-out: GI
Method in brief: as §1
`O=C(CCN1CCN(c2ccccc2)CC1)Nc1nc(-c2ccccc2)cs1` gave an inhibition of growth at 10 µM of 52.5%.

Tested on: MDA-MB-468
Assay: Growth inhibition of human MDA-MB-468 cells at 10 uM after 48 hrs by coulter counter analysis
Format: functional
Conditions: MDA-MB-468, 48 h, read-out: GI
Method in brief: as §1
For `O=C(CCN1CCN(c2ccccc2)CC1)Nc1nc(-c2ccccc2)cs1`, the inhibition of growth at 10 µM was 33.4%.

Tested on: not listed separately
Assay: Growth inhibition of human Hs 578T cells at 10 uM after 48 hrs by coulter counter analysis
Format: functional
Conditions: read-out: GI
Method in brief: as §1
In the case of `O=C(CCN1CCN(c2ccccc2)CC1)Nc1nc(-c2ccccc2)cs1`, the inhibition of growth at 10 µM is reported as 14%.

Tested on: COLO 205
Assay: Growth inhibition of human COLO205 cells at 10 uM after 48 hrs by coulter counter analysis
Format: functional
Conditions: COLO 205, 48 h, read-out: GI
Method in brief: as §1
In the case of `O=C(CCN1CCN(c2ccccc2)CC1)Nc1nc(-c2ccccc2)cs1`, the inhibition of growth at 10 µM is reported as less than 10%.
